Measurements collected from several papers.
Compare with care: the assays were run in different laboratories.
Target: Cyclin-dependent kinase 3 (CDK3, Homo sapiens, UniProt Q00526)

| Structure (SMILES) | assay | setting | remaining binding [%] |
| --- | --- | --- | --- |
| CN(C)c1nccc(-c2cnn3ncccc23)n1 | binding | 1 µM | 78 |
| CC(C)(C)c1ccc(-c2nc(CBr)nn2-c2cccc(O)c2)cc1 | cell-free assay, competition with immobilised ligand | 10 µM | 100 |
| O=C(c1ccc(Nc2ncc(Cl)c(-c3ccc(Cl)s3)n2)cc1)N1CCC(N2CCCC2)CC1 | binding, competition with immobilised ligand | 1 µM | 47 |
| C[C@@H](c1cccc(C#N)c1)n1cc(Cl)cc(C(N)=O)c1=N | cell-free assay, competition with immobilised ligand | 1 µM | 100 |
| c1cnn2ncc(-c3ccnc(N4CCC45COC5)n3)c2c1 | binding | 1 µM | 74 |
| c1cncc(-c2cccc(Nc3nccc(NC4CCCCC4)n3)c2)c1 | binding, competition with immobilised ligand | 10 µM | 76 |
| CN(CCCC(F)(F)F)c1nccc(-c2cnn3ncccc23)n1 | binding | 1 µM | 100 |
| CCC(=O)N[C@H]1CC[C@@H](C(=O)N(C)c2ccc(-c3nc4ccccc4o3)cc2)C1 | cell-free assay, competition with immobilised ligand | 1 µM | 98 |
| O=C(Nc1c[nH]nc1C(=O)NC1CCNCC1)c1cc(F)cc(F)c1 | binding, competition with immobilised ligand | 1 µM | 91 |
| C[C@@H]1CN(c2ccc3ncc(-c4ccc5[nH]nc(C6CC6)c5c4)n3n2)C[C@H](C)O1 | binding, competition with immobilised ligand | 0.5 µM | 90 |
| N#Cc1ccc(Nc2ccc3[nH]c(=O)[nH]c3c2)c(Cl)c1 | cell-free assay, competition with immobilised ligand | 1 µM | 100 |
| N[C@@H]1CCN(c2nccc(-c3cnn4ncccc34)n2)C1 | binding | 1 µM | 100 |
| COc1ncc2cc3ccccc3nc2c1C#N | cell-free assay, competition with immobilised ligand | 5 µM | 100 |
| CC(=O)N1CCC(c2ccc(C(=O)NC3=NCCN3)cc2C(F)(F)F)CC1 | cell-free assay, competition with immobilised ligand | 1 µM | 100 |
| COc1cnc(Nc2cccc(S(N)(=O)=O)c2)nc1N1CCN(c2ccccc2)CC1 | binding, competition with immobilised ligand | 1 µM | 100 |
| CN(c1nccc(-c2cnn3ncccc23)n1)C1CC1 | binding | 1 µM | 100 |
| N#Cc1ccccc1CSc1nnc2c(n1)[nH]c1ccccc12 | binding, competition with immobilised ligand | 10 µM | 100 |
| CCCOc1ccc([C@H]2[C@H](C(=O)O)[C@@H](c3ccc4c(c3)OCO4)CN2CC(=O)Nc2c(CC)cccc2CC)cc1 | cell-free assay, competition with immobilised ligand | 1 µM | 95 |
| FC(F)(F)Oc1cccc(-c2cnc3ccc(-c4ccncc4)nn23)c1 | cell-free assay, competition with immobilised ligand | 5 µM | 79 |
| Cc1c(NC(=O)c2cc(C(N)=O)nc3cc(F)ccc23)c(C(F)(F)F)nn1Cc1ccc(C#N)cc1 | cell-free assay, competition with immobilised ligand | 1 µM | 95 |
| O=C(NCCCN1CCOCC1)c1ccc(Nc2nccc(-c3cc4ccccc4s3)n2)cc1 | binding, competition with immobilised ligand | 1 µM | 95 |
